Reference: PMC7094870 (ACS chemical biology, 2020)

Tests used:
[1] = test system: CrpTE (cryptophycin thioesterase); assay: Analytical substrate conversion assay of CrpTE; assay type: biochemical
Procedure, shortened: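 Analytical-scale reactions of CrpTE with NAc-activated seco substrates carrying varied unit A aryl or heterocyclic groups (including methyl pyrazoles), with the benzyl substrate run as a control. Chromatographic peaks were assigned to unreacted starting material, hydrolysis product and cyclized macrolactone. Where starting material and hydrolysis peaks co-eluted, values were estimated from extrapolated peaks.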

[2] = target: (UniProt A4D937); assay: CrpE P450 substrate binding titration; design: species or system Nostoc sp. ATCC 53789
[3] = test system: CrpE P450 (histidine tagged); assay: CrpE P450 substrate binding titration; design: species or system Nostoc sp. ATCC 53789; conditions: type I (substrate-like) or type II (inhibitor-like) shift
[4] = test system: CrpE P450; assay: CrpE in vitro epoxidation conversion assay; assay type: biochemical, Nostoc sp. ATCC 53789

Chain of (UniProt A4D937) (A4D937 1-450): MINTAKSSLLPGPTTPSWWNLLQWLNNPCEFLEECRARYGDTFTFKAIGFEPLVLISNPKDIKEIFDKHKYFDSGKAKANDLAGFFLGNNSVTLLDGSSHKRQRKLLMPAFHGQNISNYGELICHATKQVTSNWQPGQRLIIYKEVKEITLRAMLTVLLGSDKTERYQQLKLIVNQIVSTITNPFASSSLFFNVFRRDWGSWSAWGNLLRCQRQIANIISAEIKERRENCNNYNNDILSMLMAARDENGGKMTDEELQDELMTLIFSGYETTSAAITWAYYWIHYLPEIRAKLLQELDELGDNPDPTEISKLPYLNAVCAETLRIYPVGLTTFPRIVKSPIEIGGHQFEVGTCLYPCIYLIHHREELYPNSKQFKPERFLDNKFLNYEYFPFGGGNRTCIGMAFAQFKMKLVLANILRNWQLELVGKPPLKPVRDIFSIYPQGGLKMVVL

## COc1ccc(C[C@H]2NC(=O)/C=C/C[C@@H]([C@H](C)/C=C/c3ccccc3)OC(=O)[C@H](CC(C)C)OC(=O)[C@H](C)CNC2=O)cc1Cl [16a, cryptophycin 3]
[1]; TTN = moles of product / moles of TE
  total turnover number (TTN): 110
[1]; analytical scale, wild type CrpTE, NAc-activated seco substrate
  percent conversion (CrpTE cyclization): 73%
[2]
  Kd: 0.53 ± 0.15 µM
[3]
  spectral shift on binding to CrpE: type I shift
[4]; RhFRED redox system
  conversion (CrpE epoxidation): no conversion
[4]; spinach ferredoxin and ferredoxin reductase redox system
  percent conversion (CrpE epoxidation): 38%
